Data set [1] in a line: Stability of compound in mouse liver microsomes assessed as parent compound remaining at 1 uM measured at 10 mins in presence of NADPH. It counts as ADME, Microsome. The note with it: read-out: Stabilty. A digest of the protocol: (§1)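 Test compound at 1 μM with human, mouse or rat liver microsomes (0.5 mg/ml protein) plus NADPH cofactor; final solvents 0.01% DMSO, 0.05% acetonitrile; percent parent remaining at 10 min. Verapamil, cerivastatin and warfarin as positive controls. SD given when multiple batches were tested.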

Data set [2] is described as follows: Stability of compound in human liver microsomes assessed as parent compound remaining at 1 uM measured at 10 mins in presence of NADPH. The class given is ADME, Microsome. The note with it: for remaining at 10 min, 1 µM: liver microsomes, read-out: Stabilty. A digest of the protocol: as §1
Data set [3] can be described thus: Stability of compound in rat liver microsomes assessed as parent compound remaining at 1 uM measured at 10 mins in presence of NADPH. The class given is ADME, Microsome. As to conditions: for remaining at 10 min, 1 µM: liver microsomes, read-out: Stabilty. A digest of the protocol: as §1
(Liver microsomes are a subcellular fraction often used to study metabolism.)

Data set [4] concerns the target T1, Sodium/glucose cotransporter 2 (Homo sapiens) (UniProt P31639).
T1 sequence (whole entry): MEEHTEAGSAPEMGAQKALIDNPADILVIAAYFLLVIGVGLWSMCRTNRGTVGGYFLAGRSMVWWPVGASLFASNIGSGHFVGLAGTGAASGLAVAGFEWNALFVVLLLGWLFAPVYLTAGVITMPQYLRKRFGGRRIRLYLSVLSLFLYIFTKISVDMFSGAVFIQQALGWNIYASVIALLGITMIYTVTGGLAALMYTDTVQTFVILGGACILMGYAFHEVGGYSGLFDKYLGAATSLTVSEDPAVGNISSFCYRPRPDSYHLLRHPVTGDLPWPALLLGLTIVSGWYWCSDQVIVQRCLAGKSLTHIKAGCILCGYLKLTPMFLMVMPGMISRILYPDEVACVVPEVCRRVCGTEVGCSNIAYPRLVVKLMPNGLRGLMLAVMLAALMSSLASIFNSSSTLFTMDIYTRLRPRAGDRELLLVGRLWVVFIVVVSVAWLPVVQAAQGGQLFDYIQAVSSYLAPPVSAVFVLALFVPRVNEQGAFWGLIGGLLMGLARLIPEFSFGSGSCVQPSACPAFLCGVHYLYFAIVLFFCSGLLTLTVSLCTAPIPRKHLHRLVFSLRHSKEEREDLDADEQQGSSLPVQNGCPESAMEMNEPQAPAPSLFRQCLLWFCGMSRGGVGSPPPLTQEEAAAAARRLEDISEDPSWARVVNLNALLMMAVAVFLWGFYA
In words: Inhibition of human SGLT2 expressed in CHO cells assessed as reduction in [14C]-methyl-alpha -D-glucopyranoside accumulation at 0.3 uM relative to control. It counts as cell-based. A digest of the protocol:
(§2)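 CHO cells expressing human SGLT1 or SGLT2; inhibition of [14C]methyl D-glucopyranoside (AMG) accumulation measured with test compound at 0.3 μM.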

The target in data set [5] is T2, Sodium/glucose cotransporter 1 (Homo sapiens) (UniProt P13866).
T2 sequence (whole entry): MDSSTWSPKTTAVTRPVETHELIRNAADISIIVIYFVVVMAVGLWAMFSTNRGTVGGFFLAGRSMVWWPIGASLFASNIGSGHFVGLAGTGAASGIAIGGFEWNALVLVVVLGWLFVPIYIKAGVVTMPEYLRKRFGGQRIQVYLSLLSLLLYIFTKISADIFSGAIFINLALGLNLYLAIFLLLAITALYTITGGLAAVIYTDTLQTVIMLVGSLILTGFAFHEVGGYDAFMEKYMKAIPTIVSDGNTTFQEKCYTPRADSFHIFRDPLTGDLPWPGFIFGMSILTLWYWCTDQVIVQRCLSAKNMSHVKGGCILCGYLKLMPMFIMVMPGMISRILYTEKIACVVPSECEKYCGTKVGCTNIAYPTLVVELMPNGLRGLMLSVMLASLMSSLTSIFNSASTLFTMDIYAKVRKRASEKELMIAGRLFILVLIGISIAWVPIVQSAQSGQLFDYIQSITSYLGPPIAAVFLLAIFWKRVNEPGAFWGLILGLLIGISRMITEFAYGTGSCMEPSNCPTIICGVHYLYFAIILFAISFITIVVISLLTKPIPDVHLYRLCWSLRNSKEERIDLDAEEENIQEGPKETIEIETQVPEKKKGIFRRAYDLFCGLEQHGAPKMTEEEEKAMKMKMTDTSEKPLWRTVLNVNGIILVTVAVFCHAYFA
In words: Inhibition of human SGLT1 expressed in CHO cells assessed as reduction in [14C]-methyl-alpha -D-glucopyranoside accumulation at 0.3 uM relative to control. It counts as cell-based. The essentials: as §2

For data set [6], the system named is Rattus norvegicus. In words: Hypoglycemic activity in overnight fasted Sprague-Dawley rat assessed as percent reduction in blood glucose AUC at 1 mg/kg, po measured after 4 hrs post glucose challenge by OGTT relative to control. It counts as functional. Also on record: scale not given: the % may be the effect or the level left. The essentials: (§3)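 Overnight-fasted SD rats dosed orally at 1 or 10 mg/kg in 0.5% Methocel (vehicle controls) 60 min before oral glucose challenge. […] N=8 per group; mean ± SEM; one-way ANOVA-Dunnett.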

Data set [7] in a line: In vivo inhibition of SGLT1 in overnight fasted Sprague-Dawley rat assessed as amount of urinary glucose excretion assessed per 4 hrs at 1 mg/kg, po. It counts as functional. The essentials: as §3
Data set [8] is described as follows: Oral bioavailability in Sprague-Dawley rat at 10 mg/kg. It counts as ADME, organism-based. As to conditions: in vivo. The essentials:
(§4)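 Male Sprague Dawley rats dosed 2 mg/kg IV (vehicle 20% HPbCD) or 10 mg/kg PO (vehicle 0.5% Methocel); pharmacokinetic parameters derived from plasma exposure.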

Data set [9] in a line: In vivo inhibition of SGLT2 in overnight fasted Sprague-Dawley rat assessed as amount of urinary glucose excretion assessed per 4 hrs at 10 mg/kg, po. The class given is functional. The essentials:
as §3

Data set [10] can be described thus: Half life in Sprague-Dawley rat at 2 mg/kg, iv. The class given is ADME, organism-based. As to conditions: in vivo. The essentials:
as §4

Data set [11] is described as follows: Clearance in Sprague-Dawley rat at 2 mg/kg, iv or 10 mg/kg, po. The class given is ADME, organism-based. As to conditions: in vivo. The essentials:
as §4

Data set [12] in a line: Half life in human liver microsomes at 1 uM measured at 10 mins in presence of NADPH. It counts as ADME, Microsome.
A short description of data set [13]: Volume of distribution at steady state in Sprague-Dawley rat at 2 mg/kg, iv or 10 mg/kg, po. The class given is ADME, organism-based. The note with it: in vivo, read-out: Vdss. The essentials: as §4
The nature of data set [14]: Cmax in Sprague-Dawley rat at 2 mg/kg, iv or 10 mg/kg, po. Also noted: dose 10 mg/kg. It counts as ADME, organism-based. As to conditions: in vivo. A digest of the protocol:
as §4

Data set [15] in a line: Tmax in Sprague-Dawley rat at 2 mg/kg, iv or 10 mg/kg, po. The class given is ADME, organism-based. As to conditions: in vivo. The essentials:
as §4

For data set [16], the system named is Rattus norvegicus. In words: Hypoglycemic activity in overnight fasted Sprague-Dawley rat assessed as percent reduction in blood glucose AUC at 10 mg/kg, po measured after 4 hrs post glucose challenge by OGTT relative to control. The class given is functional. Also noted: scale not given: the % may be the effect or the level left. A digest of the protocol:
as §3

A short description of data set [17]: AUC (0 to infinity) in Sprague-Dawley rat at 2 mg/kg, iv or 10 mg/kg, po. The class given is ADME, organism-based. Also noted: dose 10 mg/kg. The note with it: in vivo. A digest of the protocol: as §4
Data set [18] in a line: In vivo inhibition of SGLT1/2 in overnight fasted Sprague-Dawley rat assessed as amount of urinary glucose excretion assessed per 4 hrs at 1 mg/kg, po. The class given is functional. A digest of the protocol: as §3
The test system of data set [19] is Rattus norvegicus. In words: In vivo inhibition of SGLT1/2 in overnight fasted po dosed Sprague-Dawley rat assessed as reduction in blood glucose by OGTT. It counts as functional, organism-based. The note with it: dose mg/kg 1-10.

The term inhibition denotes the percentage by which the read-out fell short of the control. One may read the bioavailability as the share of a dose that reaches the circulation, judged against a reference dose that is usually intravenous. Broadly, the half-life is the time needed for the level to fall by half in the phase considered. Broadly, the Cmax is the peak of the concentration-time curve. For orientation: Tmax means the time at which the peak concentration occurs. By AUC(0-inf) is commonly meant total exposure, with the tail of the curve extrapolated.

Turning to `C[C@]1(F)[C@H](O)[C@@H](O)[C@H](c2cc(Cc3cc4ccccc4s3)c(Cl)cc2O)O[C@@H]1CO`, the results for the remaining at 10 min, 1 µM in data set [1], in data set [2] and in data set [3] were 105%, 89% and 15%, respectively.
Consider `COc1cc(O)c([C@@H]2O[C@H](CO)[C@@](C)(F)[C@H](O)[C@H]2O)cc1Cc1ccc2c(c1)CCCO2`, for which the inhibition was 67% in [4] and 31% in [5].
Take `OC[C@H]1O[C@@H](c2cc(Cc3ccc4c(c3)OCCO4)c(Cl)cc2O)[C@H](O)[C@@H](O)C1(F)F`: the values for the remaining at 10 min, 1 µM in data set [1], in data set [2] and in data set [3] were 74%, 96% and 18%, respectively.
On to `COc1cc(OC)c([C@@H]2O[C@H](CO)[C@@](C)(F)[C@H](O)[C@H]2O)cc1Cc1ccc2c(c1)OCCO2`, for which the inhibition in data set [4] is 59%; in data set [5], 25%.
In the case of `COc1cc(O)c([C@@H]2O[C@H](CO)C(F)(F)[C@H](O)[C@H]2O)cc1Cc1cc2ccccc2s1`, the figures for the remaining at 10 min, 1 µM in data set [1], in data set [2] and in [3] were 111%, 103% and 98%, respectively.
Consider `COc1cc(O)c([C@@H]2O[C@H](CO)C(F)(F)[C@H](O)[C@H]2O)cc1Cc1ccc2c(c1)OCCO2`, for which the remaining at 10 min, 1 µM in [1] turned out to be 97%; in data set [2], 99%; in [3] it was 26%.
`COc1cc(Cl)c(Cc2cc3ccccc3s2)cc1[C@@H]1O[C@H](CO)C(F)(F)[C@H](O)[C@H]1O`: the values for the remaining at 10 min, 1 µM in [1] and in data set [2] were 37% and 65%, respectively. Further, in data set [3] (microsomes, 10 min, 1 µM), the Stabilty is given as 123%.
As to `OC[C@H]1O[C@@H](c2cc(Cc3cc4ccccc4s3)c(Cl)cc2O)[C@H](O)[C@@H](O)C1(F)F`, the Activity in the data set with Rattus norvegicus [6] came to 16%; in [7], 0.001 g; in data set [9] it was 0.005 g; with Rattus norvegicus [16], 41.4%. The same compound registered a bioavailability in data set [8] of 46.8%. Also, the results for the remaining at 10 min, 1 µM in data set [1] and in data set [3] were 106% and 94%, respectively. In data set [10], this compound gave a half-life of 3.71 h. Also, the clearance in data set [11] is 3.92 mL/min/kg. Moreover, the t1/2 in data set [12] is > 3 h. Moreover, the Stabilty in data set [2] (microsomes, 10 min, 1 µM) was determined as 120%. Besides, the Vd in data set [13] was found to be 0.91 L/kg. In [14], this compound came in with a Cmax of 5240 ng/mL. Besides, in data set [15], the Tmax stood at 0.31 h. Moreover, the total exposure AUC(0-inf) in data set [17] was found to be 18600 ng·h/mL.
Consider `COc1cc(O)c([C@@H]2O[C@H](CO)C(F)(F)[C@H](O)[C@H]2O)cc1Cc1ccc2c(c1)CCO2`, for which the remaining at 10 min, 1 µM in data set [1] is 91%; in data set [2] it was 100%; in [3] it was 70%.
With `COc1ccc(Cc2cc([C@@H]3O[C@H](CO)C(F)(F)[C@H](O)[C@H]3O)c(O)cc2Cl)cc1`, the Activity is 38.4% in the data set with Rattus norvegicus [6], 0.099 g in [18] and 62.8% in the data set on Rattus norvegicus [16]. Moreover, the bioavailability in data set [8] stood at 17.4%. Besides, the remaining at 10 min, 1 µM is 97% in [1], 90% in data set [2] and 58% in data set [3]. Also, the half-life in data set [10] was 4.85 h. In [11], this compound had a clearance of 10.9 mL/min/kg. Also, the inhibition entry with Rattus norvegicus [19] was “Dose-dependent effect”. Also, the Vd in data set [13] turned out to be 1.89 L/kg. Besides, the peak level in [14] (Cmax) was 549 ng/mL. Further, in [15], the Tmax worked out at 0.42 h. Besides, the total exposure AUC(0-inf) in data set [17] came to 2700 ng·h/mL.
As for `COc1cc(Cl)c(Cc2ccc3c(c2)OCCO3)cc1[C@@H]1O[C@H](CO)C(F)(F)[C@H](O)[C@H]1O`, the values for the inhibition in [4] and in [5] were 78% and 37%, respectively.
On to `C[C@]1(F)[C@H](O)[C@@H](O)[C@H](c2cc(Cc3ccc4c(c3)OCCO4)c(Cl)cc2O)O[C@@H]1CO`, for which the figures for the remaining at 10 min, 1 µM in data set [1], in [2] and in data set [3] were 96%, 74% and 56%, respectively.
In data set [8], `COc1cc(O)c([C@@H]2O[C@H](CO)[C@@](C)(F)[C@H](O)[C@H]2O)cc1Cc1ccc2c(c1)OCCO2` came in with a bioavailability of 21.8%. The remaining at 10 min, 1 µM in data set [1] amounted to 98%; in data set [2], 103%; in data set [3], 101%. The half-life in data set [10] was 1.52 h. Moreover, in data set [11], the clearance came to 72 mL/min/kg. Moreover, the Vd in data set [13] was 2.41 L/kg. Besides, the Cmax in data set [14] is 274 ng/mL. In addition, the Tmax in data set [15] is 0.25 h.

The values above are taken from ChEMBL document CHEMBL4725317 (Bioorg Med Chem Lett, 2020).
